What was measured:
[1] = Selectivity ratio of CC50 for monkey LLC-MK2 cells to IC50 for epimastigote stage of epimastigote stage of Trypanosoma cruzi Y
[2] = Selectivity ratio of CC50 for mouse J774A1 cells to IC50 for promastigote stage of Leishmania amazonensis WHOM/BR/75/JOSEFA; type: ADME, cell-based, J774.A1; details: read-out: Ratio CC50/IC50
Trypanosoma cruzi [3] = experiment: Antitrypanosomal activity against amastigote stage of Trypanosoma cruzi Y infected in monkey LLC-MK2 cells after 96 hrs by Geimsa staining-based light microscopy; type: functional, organism-based; details: LLC-MK2, 96 h
Summary of the method: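 LLCMK2 monolayers (2.5 x 10^5 cells/mL, 24 h, 37 °C, 5% CO2) infected with trypomastigotes at 10 per host cell for 24 h, washed, treated with compound (0.1 to 50 μM) 96 h. Methanol-fixed, Giemsa-stained, 200 cells counted; survival index (% infected × amastigotes/cell); IC50 by nonlinear regression.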

Trypanosoma cruzi [4] = experiment: Antitrypanosomal activity against trypomastigote stage of Trypanosoma cruzi Y infected in monkey LLC-MK2 cells after 96 hrs by Pizzi-Brener method; type: functional, organism-based
[5] = Selectivity ratio of CC50 for monkey LLC-MK2 cells to IC50 for amastigote stage of Trypanosoma cruzi Y; type: ADME, cell-based; details: read-out: Ratio CC50/IC50
[6] = Selectivity ratio of CC50 for monkey LLC-MK2 cells to IC50 for epimastigote stage of epimastigote stage of Trypanosoma cruzi Y; type: ADME, cell-based; details: read-out: Ratio CC50/IC50
Leishmania amazonensis [7] = experiment: Antileishmanial activity against promastigote stage of Leishmania amazonensis WHOM/BR/75/JOSEFA after 72 hrs by hemocytometry; type: functional, organism-based
[8] = Selectivity ratio of CC50 to IC50 for promastigote stage of Leishmania amazonensis WHOM/BR/75/JOSEFA; parameters: reference not given here
Trypanosoma cruzi [9] = experiment: Antitrypanosomal activity against epimastigote stage of Trypanosoma cruzi Y after 96 hrs by hemocytometry; type: functional, organism-based
Summary of the method: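 Log-phase parasites (promastigotes 3-day, Warren's medium + 10% FBS, 25°C; epimastigotes 4-day, LIT + 10% FBS, 28°C) seeded at 1 × 10^6 cells/mL with compound (0.1-100 µM; DMSO ≤1%). Promastigotes read at 72 h, epimastigotes at 96 h, by hemocytometer counting. IC50 by nonlinear regression.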

[10] = Selectivity ratio of CC50 for monkey LLC-MK2 cells to EC50 for trypomastigote stage of Trypanosoma cruzi Y; type: ADME, cell-based; details: read-out: Ratio CC50/EC50
Leishmania amazonensis [11] = experiment: Antileishmanial activity against amastigote stage of Leishmania amazonensis WHOM/BR/75/JOSEFA infected in BALB/c mouse peritoneal macrophages after 72 hrs by Geimsa staining-based light microscopy; type: functional, organism-based
[12] = Selectivity ratio of CC50 for BALB/c mouse peritoneal macrophages to IC50 for amastigote stage of Leishmania amazonensis WHOM/BR/75/JOSEFA

IC50 (Trypanosoma cruzi [3])	EC50 (Trypanosoma cruzi [4])	IC50 (Leishmania amazonensis [7])	IC50 (Trypanosoma cruzi [9])	IC50 (Leishmania amazonensis [11])	SMILES	selectivity ratio [1]	selectivity ratio [2]	selectivity ratio [5]	selectivity ratio [6]	selectivity ratio [8]	selectivity ratio [10]	Ratio CC50/IC50 [12]
–	48.1 µM	24.7 µM	28.4 µM	–	COc1ccc2nc(-c3ccccc3)c(S(C)(=O)=O)nc2c1	9.3	4.1	–	9.3	4.1	5.5	–
–	20.3 µM	1.9 µM	21.4 µM	–	c1ccc(-c2nc3ccccc3nc2-c2ccc(OCCN3CCCCC3)cc2)cc1	1.8	29.6	–	1.8	29.6	1.8	–
–	1.7 µM	0.1 µM	0.1 µM	1.5 µM	C[S+]([O-])c1nc2ccc(Cl)cc2nc1Cl (stereo not drawn)	54.2	108	–	54.2	108	2.9	9
> 25 µM	27.7 µM	2.9 µM	2.2 µM	20.2 µM	COc1ccc2nc(NC3CCCCC3)c(S(C)(=O)=O)nc2c1	20.8	18.1	–	20.8	18.1	1.6	2.6
–	23.6 µM	14.7 µM	29.1 µM	–	COc1ccc2nc(S(C)(=O)=O)c(NC3CCCCC3)nc2c1	2.7	6.5	–	2.7	6.5	3.3	–
–	22.9 µM	21.2 µM	38 µM	–	COc1ccc2nc(S(C)(=O)=O)c(NCCC(C)C)nc2c1	–	5	–	2.6	–	4.2	–
7.4 µM	8.2 µM	0.8 µM	1.6 µM	–	CS(=O)(=O)c1nc2ccc(Br)cc2nc1NCCO	3.4	40.3	0.8	3.4	40.3	0.7	–
14.9 µM	11.7 µM	2.6 µM	3.1 µM	–	COc1ccc2nc(NCC(C)C)c(S(C)(=O)=O)nc2c1	22.6	22.8	4.7	22.6	22.8	6	–
–	9 µM	1.4 µM	2.3 µM	–	CCCCNc1nc2cc(Cl)ccc2nc1S(C)(=O)=O	93.4	50.6	–	93.4	50.6	23.8	–
–	> 50 µM	36.2 µM	49.5 µM	–	CCCCNc1nc2cc(OC)ccc2nc1Cl	7.9	4.4	–	7.9	4.4	–	–

Continued, molecule first:

SMILES	IC50 (Trypanosoma cruzi [3])	EC50 (Trypanosoma cruzi [4])	IC50 (Leishmania amazonensis [7])	IC50 (Trypanosoma cruzi [9])	IC50 (Leishmania amazonensis [11])	selectivity ratio [1]	selectivity ratio [2]	selectivity ratio [5]	selectivity ratio [6]	selectivity ratio [8]	selectivity ratio [10]	Ratio CC50/IC50 [12]
COc1ccc(-c2nc3ccccc3nc2-c2ccc(OC)cc2)cc1	8.6 µM	> 100 µM	30 µM	36.6 µM	–	9	19.7	38.4	9	19.7	–	–
CS/C(=C/[N+](=O)[O-])Nc1ccc(N(C)C)cc1	–	35 µM	52.8 µM	31.8 µM	–	6.6	18.9	–	6.6	18.9	6	–
COc1ccc2nc(Cl)c([S+](C)[O-])nc2c1 (stereo not drawn)	–	4.2 µM	0.8 µM	0.5 µM	4.6 µM	39.2	27.8	–	39.2	27.8	4.4	4.9
CS(=O)(=O)c1nc2ccccc2nc1Cl	> 15 µM	6.4 µM	1.6 µM	0.6 µM	–	70.1	14.4	–	70.1	14.4	7.3	–
COc1ccc2nc(S(C)(=O)=O)c(Cl)nc2c1	–	9.8 µM	2.9 µM	3.1 µM	–	7.5	7.6	–	7.5	7.6	2.4	–
CS(=O)(=O)c1nc2ccc(Br)cc2nc1Cl	13.5 µM	1.8 µM	0.2 µM	0.3 µM	1.4 µM	49.6	71.8	1.1	49.6	71.8	7	9.9
CS(=O)(=O)c1nc2ccc(Cl)cc2nc1Cl	8.6 µM	6.9 µM	0.2 µM	0.3 µM	3.1 µM	25.9	66	0.9	25.9	66	4.1	4.3
CCCCNc1nc2ccccc2nc1S(C)(=O)=O	–	15.7 µM	2.9 µM	4.4 µM	–	5.5	11.4	–	5.5	11.4	1.5	–
CS(=O)(=O)c1nc2ccccc2nc1NCCO	–	22.6 µM	2.9 µM	4.2 µM	–	4.4	13	–	4.4	13	0.8	–
CCCCNc1nc2cc(OC)ccc2nc1S(C)(=O)=O	–	41.2 µM	32.2 µM	55.3 µM	–	1.6	5.5	–	1.6	5.5	2.1	–
COc1ccc2nc(S(C)(=O)=O)c(NCC(C)C)nc2c1	–	24.8 µM	27.8 µM	55.4 µM	–	1.5	3.6	–	1.5	3.6	3.3	–
CCCCNc1nc2cc(Br)ccc2nc1S(C)(=O)=O	> 25 µM	5.6 µM	1.6 µM	2.3 µM	–	43.7	28.3	–	43.7	28.3	17.8	–
CS(=O)(=O)c1nc2ccc(Cl)cc2nc1NC1CCCCC1	9.6 µM	3.9 µM	2.2 µM	2 µM	–	38.3	15	7.9	38.3	15	19.6	–
C[S+]([O-])c1nc2ccc(Cl)cc2nc1NC1CCCCC1 (stereo not drawn)	7.7 µM	6.3 µM	1.9 µM	1.8 µM	–	21.8	33.8	5.1	21.8	33.8	6.2	–
COc1ccc2nc(Cl)c(NCc3ccccc3)nc2c1	> 20 µM	> 50 µM	24.5 µM	15.9 µM	25 µM	22.2	5.4	–	22.2	5.4	–	5.3
CCCCNc1nc2ccc(OC)cc2nc1NCCCC	–	> 50 µM	20.9 µM	29.4 µM	–	3.2	4.3	–	3.2	4.3	–	–
CCCCNc1nc2ccc(OC)cc2nc1NCc1ccccc1	–	> 50 µM	13.6 µM	38.4 µM	–	0.6	3.6	–	0.6	3.6	–	–
COc1ccc2nc(Nc3ccccc3)c(Nc3ccccc3)nc2c1	–	37.9 µM	6.5 µM	45.6 µM	–	1	4.4	–	1	4.4	1.2	–
C[C@@H]1[C@H](O)[C@@H](C)/C=C/C=C/C=C/C=C/C=C/C=C/C=C/[C@H](O[C@@H]2O[C@H](C)[C@@H](O)[C@H](N)[C@@H]2O)C[C@@H]2O[C@](O)(C[C@@H](O)C[C@@H](O)[C@H](O)CC[C@@H](O)C[C@@H](O)CC(=O)O[C@H]1C)C[C@H](O)[C@H]2C(=O)O [AMPHOTERICIN B]	–	–	–	–	0.4 µM	–	–	–	–	–	–	–

From ChEMBL document CHEMBL3396970, “Synthesis and biological evaluation of novel 2,3-disubstituted quinoxaline derivatives as antileishmanial and antitrypanosomal agents” (Eur J Med Chem, 2015)
